Test results taken from ChEMBL document CHEMBL5329156, “Discovery and development of novel substituted monohydrazides as potent antifungal agents” (RSC Med Chem, 2023).
≈ marks a conversion by molar mass, not a printed value. Calls of active or inactive are those of the source. The rule behind the calls is not given here.

Key:
[1] = tested on: Cryptococcus neoformans; assay: Antifungal activity against Cryptococcus neoformans ATCC MYA-895 assessed as fungal growth inhibition by double dilution method; assay type: functional
Procedure, shortened: (§1)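 Broth microdilution after CLSI M27-A3/M38-A2 with minor changes. Single colony grown overnight in YPD at 35 °C, 200 rpm. Compound final range 0.06-31.3 µg/mL; incubated 48 h at 35 °C.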

[2] = tested on: HEK293; assay: Cytotoxicity against human HEK-293 cells assessed as reduction in cell viability at 31.3 microg/ml; assay type: toxicity, cell-based; details: dose 31.3 µg/ml
Procedure, shortened: (§2)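 Cells in DMEM with 10% FBS and 1% Pen/Strep, seeded at 10,000 cells/well and held overnight at 37 °C, 5% CO2. Compounds added at final 31.3-0.12 µg/mL (0.05% DMSO vehicle) for 24 h. Resazurin then added for 6 h; fluorescence read at ex 560/em 590. Triton X-100 1% as positive control; values normalized to vehicle. Run in quadruplicate.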

[3] = tested on: Kodamaea ohmeri; assay: Antifungal activity against Kodamaea ohmeri AR Bank # 396 assessed as fungal growth inhibition by double dilution method; assay type: functional; procedure, shortened: as §1
[4] = tested on: [Candida] auris; assay: Antifungal activity against Candida auris AR Bank # 388 assessed as fungal growth inhibition by double dilution method; assay type: functional; details: Candidozyma auris; procedure, shortened: as §1
[5] = tested on: [Candida] auris; assay: Antifungal activity against Candida auris AR Bank # 383 assessed as fungal growth inhibition by double dilution method; assay type: functional; details: Candidozyma auris; procedure, shortened: as §1
[6] = tested on: Saccharomyces cerevisiae; assay: Antifungal activity against Saccharomyces cerevisiae AR Bank # 399 assessed as fungal growth inhibition by double dilution method; assay type: functional; procedure, shortened: as §1
[7] = tested on: Aspergillus fumigatus; assay: Antifungal activity against Aspergillus fumigatus NRRL 6113 assessed as fungal growth inhibition by double dilution method; assay type: functional
[8] = tested on: Candida albicans; assay: Antifungal activity against Candida albicans ATCC 10231 assessed as fungal growth inhibition by double dilution method; assay type: functional; procedure, shortened: as §1
[9] = tested on: Candida albicans; assay: Antifungal activity against Candida albicans ATCC 64124 assessed as fungal growth inhibition by double dilution method; assay type: functional
Procedure, shortened: (§3)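 Broth microdilution after CLSI M27-A3/M38-A2 with minor modifications. A single colony was grown overnight in YPD at 35 °C with shaking at 200 rpm. Cells were mixed 1:1 with compound (final 0.06-31.3 µg/mL, from DMSO stocks) and incubated 48 h at 35 °C.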

[10] = tested on: Candida albicans; assay: Antifungal activity against itraconazole/fluconazole resistant Candida albicans ATCC MYA-1003 assessed as fungal growth inhibition by double dilution method; assay type: functional; procedure, shortened: as §3
[11] = tested on: Aspergillus fumigatus; assay: Antifungal activity against Aspergillus fumigatus NRRL 163 assessed as fungal growth inhibition by double dilution method; assay type: functional
[12] = tested on: Pichia kudriavzevii; assay: Antifungal activity against Pichia kudriavzevii AR Bank # 397 assessed as fungal growth inhibition by double dilution method; assay type: functional; procedure, shortened: as §1
[13] = tested on: [Candida] auris; assay: Antifungal activity against Candida auris AR Bank # 386 assessed as fungal growth inhibition by double dilution method; assay type: functional; details: Candidozyma auris; procedure, shortened: as §1
[14] = tested on: [Candida] auris; assay: Antifungal activity against Candida auris AR Bank # 390 assessed as fungal growth inhibition by double dilution method; assay type: functional; details: Candidozyma auris; procedure, shortened: as §1
[15] = tested on: Aspergillus terreus; assay: Antifungal activity against Aspergillus terreus ATCC MYA-3633 assessed as fungal growth inhibition by double dilution method; assay type: functional
[16] = tested on: [Candida] auris; assay: Antifungal activity against Candida auris AR Bank # 0384 assessed as fungal growth inhibition by double dilution method; assay type: functional; details: Candidozyma auris; procedure, shortened: as §1
[17] = tested on: [Candida] auris; assay: Antifungal activity against Candida auris AR Bank # 385 assessed as fungal growth inhibition by double dilution method; assay type: functional; details: Candidozyma auris; procedure, shortened: as §1
[18] = tested on: Candida duobushaemulonii; assay: Antifungal activity against Candida duobushaemulonii AR Bank # 394 assessed as fungal growth inhibition by double dilution method; assay type: functional; details: Candidozyma duobushaemuli; procedure, shortened: as §1
[19] = tested on: [Candida] haemuloni; assay: Antifungal activity against Candida haemulonii AR Bank # 393 assessed as fungal growth inhibition by double dilution method; assay type: functional; details: Candidozyma haemuli; procedure, shortened: as §1
[20] = tested on: Candida albicans; assay: Antifungal activity against itraconazole/fluconazole susceptible Candida albicans ATCC MYA-2310 assessed as fungal growth inhibition by double dilution method; assay type: functional; procedure, shortened: as §3
[21] = tested on: [Candida] auris; assay: Antifungal activity against Candida auris AR Bank # 387 assessed as fungal growth inhibition by double dilution method; assay type: functional; details: Candidozyma auris; procedure, shortened: as §1
[22] = tested on: [Candida] auris; assay: Antifungal activity against Candida auris AR Bank # 381 assessed as fungal growth inhibition by double dilution method; assay type: functional; details: Candidozyma auris; procedure, shortened: as §1
[23] = tested on: [Candida] auris; assay: Antifungal activity against Candida auris AR Bank # 384 assessed as fungal growth inhibition by double dilution method; assay type: functional; details: Candidozyma auris; procedure, shortened: as §1
[24] = tested on: Aspergillus flavus; assay: Antifungal activity against Aspergillus flavus ATCC MYA-3631 assessed as fungal growth inhibition by double dilution method; assay type: functional
[25] = tested on: Candida albicans; assay: Antifungal activity against itraconazole/fluconazole resistant Candida albicans ATCC 90819 assessed as fungal growth inhibition by double dilution method; assay type: functional; procedure, shortened: as §3
[26] = tested on: Saccharomyces cerevisiae; assay: Antifungal activity against Saccharomyces cerevisiae AR Bank # 400 assessed as fungal growth inhibition by double dilution method; assay type: functional; procedure, shortened: as §1
[27] = tested on: Clavispora lusitaniae; assay: Antifungal activity against Clavispora lusitaniae AR Bank # 398 assessed as fungal growth inhibition by double dilution method; assay type: functional; procedure, shortened: as §1
[28] = tested on: Aspergillus fumigatus; assay: Antifungal activity against Aspergillus fumigatus NRRL 5109 assessed as fungal growth inhibition by double dilution method; assay type: functional
[29] = tested on: [Candida] auris; assay: Antifungal activity against Candida auris AR Bank # 382 assessed as fungal growth inhibition by double dilution method; assay type: functional; details: Candidozyma auris; procedure, shortened: as §1
[30] = tested on: Pichia kudriavzevii; assay: Antifungal activity against Pichia kudriavzevii ATCC 6258 assessed as fungal growth inhibition by double dilution method; assay type: functional; procedure, shortened: as §1
[31] = tested on: Nakaseomyces glabratus; assay: Antifungal activity against Candida glabrata ATCC 2001 assessed as fungal growth inhibition by double dilution method; assay type: functional; procedure, shortened: as §1
[32] = tested on: Candida albicans; assay: Antifungal activity against itraconazole/fluconazole susceptible Candida albicans ATCC MYA-2876 assessed as fungal growth inhibition by double dilution method; assay type: functional; procedure, shortened: as §3
[33] = tested on: Candida duobushaemulonii; assay: Antifungal activity against Candida duobushaemulonii AR Bank # 391 assessed as fungal growth inhibition by double dilution method; assay type: functional; details: Candidozyma duobushaemuli; procedure, shortened: as §1
[34] = tested on: [Candida] haemuloni; assay: Antifungal activity against Candida haemulonii AR Bank # 395 assessed as fungal growth inhibition by double dilution method; assay type: functional; details: Candidozyma haemuli; procedure, shortened: as §1
[35] = tested on: Nakaseomyces glabratus; assay: Antifungal activity against Candida glabrata ATCC 22019 assessed as fungal growth inhibition by double dilution method; assay type: functional; procedure, shortened: as §1
[36] = tested on: Candida duobushaemulonii; assay: Antifungal activity against Candida duobushaemulonii AR Bank # 392 assessed as fungal growth inhibition by double dilution method; assay type: functional; details: Candidozyma duobushaemuli; procedure, shortened: as §1
[37] = tested on: HepG2; assay: Cytotoxicity against human HepG2 cells assessed as reduction in cell viability upto 31.3 microg/ml; assay type: toxicity, cell-based; details: dose < 31.3 µg/ml; procedure, shortened: as §2
[38] = tested on: Candida albicans; assay: Antibiofilm activity against Candida albicans ATCC 10231 assessed as reduction in biofilm production at 1.96 to 3.9 microg/ml by biofilm formation assay; assay type: functional, organism-based; details: dose 1.96-3.9 µg/ml
[39] = tested on: J774.A1; assay: Cytotoxicity against J774A.1 cells assessed as reduction in cell viability at 31.3 microg/ml; assay type: toxicity, cell-based; details: mouse, dose 31.3 µg/ml; procedure, shortened: as §2
[40] = tested on: Aspergillus nidulans; assay: Antifungal activity against Aspergillus nidulans ATCC 38163 assessed as fungal growth inhibition by double dilution method; assay type: functional
[41] = tested on: Candida albicans; assay: Antifungal activity against itraconazole/fluconazole resistant Candida albicans ATCC MYA-1237 assessed as fungal growth inhibition by double dilution method; assay type: functional; procedure, shortened: as §3
[42] = tested on: [Candida] auris; assay: Antifungal activity against Candida auris AR Bank # 389 assessed as fungal growth inhibition by double dilution method; assay type: functional; details: Candidozyma auris; procedure, shortened: as §1
[43] = tested on: [Candida] auris; assay: Antifungal activity against Candida auris AR Bank # 0390 assessed as fungal growth inhibition by double dilution method; assay type: functional; details: Candidozyma auris; procedure, shortened: as §1

`O=C(NNc1ccc(F)cc1F)c1ccccn1` was tested, and the MIC [1] was 0.24 µg/mL (≈ 0.963 µM), the Activity [2] was “Non-Toxic” and the MIC [3] was 0.98 µg/mL (≈ 3.93 µM). For the same compound, the MIC [4] was 0.12 µg/mL (≈ 0.482 µM), the MIC [5] was 0.49 µg/mL (≈ 1.97 µM) and the MIC [6] was 0.49 µg/mL (≈ 1.97 µM). It also gave an MIC [7] of 31.3 µg/mL (≈ 126 µM), an MIC [8] of 0.12 µg/mL (≈ 0.482 µM) and an MIC [9] of 1.95 µg/mL (≈ 7.82 µM). For the same compound, the MIC [10] was 0.49 µg/mL (≈ 1.97 µM), the MIC [11] was > 31.3 µg/mL and the MIC [12] was ≤ 0.06 µg/mL. For the same compound, the MIC [13] was 0.49 µg/mL (≈ 1.97 µM), the MIC [14] was 0.12 µg/mL (≈ 0.482 µM) and the MIC [15] was 0.98 µg/mL (≈ 3.93 µM). For the same compound, the MIC [16] was 0.49 µg/mL (≈ 1.97 µM), the MIC [17] was 0.49 µg/mL (≈ 1.97 µM) and the MIC [18] was 3.9 µg/mL (≈ 15.6 µM). The MIC [19] was 0.49 µg/mL (≈ 1.97 µM), the MIC [20] was 31.3 µg/mL (≈ 126 µM) and the MIC [21] was 0.12 µg/mL (≈ 0.482 µM). The MIC [22] was 0.49 µg/mL (≈ 1.97 µM), the MIC [23] was 0.49 µg/mL (≈ 1.97 µM) and the MIC [24] was 15.6 µg/mL (≈ 62.6 µM). It also gave an MIC [25] of 0.98 µg/mL (≈ 3.93 µM), an MIC [26] of 0.49 µg/mL (≈ 1.97 µM) and an MIC [27] of 1.95 µg/mL (≈ 7.82 µM). For the same compound, the MIC [28] was 15.6 µg/mL (≈ 62.6 µM), the MIC [29] was 0.49 µg/mL (≈ 1.97 µM) and the MIC [30] was 0.49 µg/mL (≈ 1.97 µM). For the same compound, the MIC [31] was 0.98 µg/mL (≈ 3.93 µM), the MIC [32] was 0.98 µg/mL (≈ 3.93 µM) and the MIC [33] was 0.12 µg/mL (≈ 0.482 µM). The MIC [34] was 0.24 µg/mL (≈ 0.963 µM), the MIC [35] was 1.95 µg/mL (≈ 7.82 µM) and the MIC [36] was 0.49 µg/mL (≈ 1.97 µM). The Activity [37] was “Non-Toxic”, the Activity [38] was “inactive” and the Activity [39] was “Non-Toxic”. For the same compound, the MIC [40] was 0.49 µg/mL (≈ 1.97 µM), the MIC [41] was 0.49 µg/mL (≈ 1.97 µM) and the MIC [42] was 0.24 µg/mL (≈ 0.963 µM). It also gave an MIC [43] of 0.12 µg/mL (≈ 0.482 µM).
